Common to all, as to assay type: functional
For assay [1], the species on record is Oryctolagus cuniculus. The experiment in a line: Inhibition of contraction induced by caffeine on rabbit renal artery. The arrangement: concentration or dose not given beside the values. Summed up:
(§1)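 Male New Zealand White rabbit left renal artery rings (2.5–3 mm) in Krebs' solution at 37 °C, gassed 95% O2/5% CO2, 3 g preload, 90 min equilibration, isometric tension. Three matched control contractions to caffeine 10 mM, then caffeine contractions repeated at 20 min with each rising test concentration until maximal inhibition. IC50 by linear regression; five to nine preparations.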

The species entered for assay [2] is Oryctolagus cuniculus. Nature of the assay: Inhibition of contraction induced by phenylephrine on rabbit renal artery. Summed up: (§2)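 Endothelium-denuded arterial rings, with denudation confirmed by no acetylcholine (1 μM) relaxation of tissue precontracted with phenylephrine 0.1 μM. After reproducible 40 mM K+ responses, sustained tonic contraction to K+ 40 mM or phenylephrine 5 μM. Test compound added cumulatively until maximal relaxation.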

The species entered for assay [3] is Oryctolagus cuniculus. Nature of the assay: Inhibition of contraction induced by potassium on rabbit renal artery. Summed up:
as §2

Assay [4] is filed under the species Oryctolagus cuniculus. The experiment in a line: Concentration which inhibits 50% of contraction induced by caffeine on rabbit renal artery. The gist of the method: as §1
Assay [5] is filed under the species Oryctolagus cuniculus. Nature of the assay: Concentration which inhibits 50% of contraction induced by phenylephrine on rabbit renal artery. The gist of the method:
as §2

The species named for assay [6] is Oryctolagus cuniculus. Nature of the assay: Concentration which inhibits 50% of contraction induced by potassium on rabbit renal artery. The gist of the method: as §2
The species entered for assay [7] is Oryctolagus cuniculus. Nature of the assay: Inhibitory selectivity for Phenylephrine (PE) and Potassium (K+) induced contraction on rabbit renal artery.
The species entered for assay [8] is Oryctolagus cuniculus. Nature of the assay: 50% inhibition of contraction induced by potassium on rabbit renal artery. Summed up:
as §2

These results are taken from ChEMBL document CHEMBL1131582, “New substituted 1,4-benzoxazine derivatives with potential intracellular calcium activity” (J Med Chem, 1998).

As a reminder, the Inhibition is how much of the control response was suppressed. The IC50 is the concentration that gives 50% inhibition. As to `Fc1ccc(C(OCCNCCCC2CN(Cc3ccccc3)c3ccccc3O2)c2ccc(F)cc2)cc1` (centres undefined), the Inhibition in assay [1] worked out at 5%; in assay [2], 12%; in assay [3] it was 26%. Also, the IC50 in assay [4] is more than 30 µM; in assay [5], more than 100 µM; in assay [6] it was more than 100 µM.
In assay [1], `O=C1Nc2cc3c(cc2OC1CCCN1CCN(c2ccc(F)cc2)CC1)OCCO3` (centres undefined) had an Inhibition of 22%. For the same compound, the IC50 was more than 30 µM in assay [4], 0.43 µM in assay [5] and 45.3 µM in assay [6]. Besides, the IC50 ratio in assay [7] is given as 0.009.
For the compound `CN(CCOC(c1ccc(F)cc1)c1ccc(F)cc1)CC1CNc2ccccc2O1` (centres undefined), in assay [1], the Inhibition is 23%. This compound also registered an IC50 in assay [4] of more than 30 µM.
Consider `COc1ccc(CCNCCCC2CN(C(=O)c3ccccc3)c3ccccc3O2)cc1OC` (centres undefined), for which the IC50 in assay [4] was determined as 30 µM; in assay [5], 12.6 µM; in assay [6] it was 8.4 µM. In addition, the IC50 ratio in assay [7] amounted to 1.5.
As for `COc1ccc(CCN(CCCC2Oc3cc4c(cc3NC2=O)OCCO4)Cc2ccccc2)cc1OC` (centres undefined), the Inhibition in assay [1] came out at 0%; in assay [2] it was 47%; in assay [3] it was 41%. For the same compound, the IC50 was more than 30 µM in assay [4], 100 µM in assay [5] and not below 100 µM in assay [6]. In addition, the IC50 ratio result in assay [7] is reported as “>=1”.
`O=C(c1ccccc1)N1CC(CCCN2CCN(c3ccc(F)cc3)CC2)Oc2ccccc21` (centres undefined) had an Inhibition in assay [1] of 8%. In addition, the IC50 in assay [4] is more than 30 µM; in assay [5], 2.8 µM; in assay [6] it was 19 µM. In assay [7], the IC50 ratio is 0.15.
For `COc1ccc(CCNCC2CN(C)c3ccccc3O2)cc1OC` (centres undefined) the same measures were 46%, more than 30 µM, 20.9 µM, 57.4 µM and 0.36.
With `COc1ccc(CCNCCC2CN(C)c3ccccc3O2)cc1OC` (centres undefined), the results for the IC50 in assay [4], in assay [5] and in assay [6] were 21.8 µM, 11.8 µM and 44.7 µM, respectively. The IC50 ratio in assay [7] was 0.26.
For `COc1ccc(CCNCCC2CN(Cc3ccccc3)c3ccccc3O2)cc1OC` (centres undefined) the same measures were 12.3 µM, 10.1 µM, 4.4 µM and 2.3.
`COc1ccc(CCNCC2CN(Cc3ccccc3)c3ccccc3O2)cc1OC` (centres undefined): the Inhibition in assay [1] came out at 48%. For the same compound, the IC50 was more than 30 µM in assay [4], 11.4 µM in assay [5] and 9.4 µM in assay [6]. In assay [7], the IC50 ratio was determined as 1.2.
`COc1ccc(CCNCCCC2Oc3cc4c(cc3NC2=O)OCCO4)cc1OC` (centres undefined): the Inhibition in assay [1] is reported as 0%; in assay [3] it was 38%. Further, the figures for the half-inhibitory concentration (IC50) in assay [4], in assay [5] and in assay [6] were more than 30 µM, 14.2 µM and more than 100 µM, respectively.
Consider `COc1ccc(CCNCCC2CN(Cc3ccc(OC)c(OC)c3)c3ccccc3O2)cc1OC` (centres undefined), for which the Inhibition in assay [1] is on record as 57%. Besides, the concentration for half-maximal inhibition (IC50) in assay [4] was 30 µM; in assay [5] it was 33.7 µM; in assay [6], 15.1 µM. Also, the IC50 ratio in assay [7] stood at 2.2.
On the same counts, the results for `COc1ccc(CCNCCC2CN(S(=O)(=O)c3cccc4ccccc34)c3ccccc3O2)cc1OC` (centres undefined) are 46%, more than 30 µM, 83.7 µM, 8.3 µM and 10.1.
Take `COc1ccc(CCN(C)CCCC2Oc3cc4c(cc3NC2=O)OCCO4)cc1OC` (centres undefined): the Inhibition in assay [1] was 0%. The concentration for half-maximal inhibition (IC50) in assay [4] was more than 30 µM; in assay [5], 14.6 µM; in assay [6], 2.2 µM. Moreover, the IC50 ratio in assay [7] is listed as 7.3.
In turn, `Fc1ccc(N2CCN(CC3CN(Cc4ccccc4)c4ccccc4O3)CC2)cc1` (centres undefined) displayed an Inhibition in assay [1] of 2%. Also, the IC50 is more than 30 µM in assay [4], 10.9 µM in assay [5] and 52.4 µM in assay [6]. For the same compound, the IC50 ratio in assay [7] is 0.21.
In the case of `COc1ccc(CCNCCCC2CNc3ccccc3O2)cc1OC` (centres undefined), the Inhibition amounted to 16% in assay [1], 49% in assay [2] and 30% in assay [3]. For the same compound, the half-maximal inhibitory concentration (IC50) in assay [4] was more than 30 µM; in assay [5], 100 µM; in assay [6], more than 100 µM.
As to `Fc1ccc(N2CCN(CCCC3CN(Cc4ccccc4)c4ccccc4O3)CC2)cc1` (centres undefined), in assay [1], the Inhibition came out at 0%. Also, the IC50 in assay [4] was more than 30 µM; in assay [6], 76.5 µM. The IC50 ratio in assay [7] was 0.06.
As to `Fc1ccc(N2CCN(CC3CNc4ccccc4O3)CC2)cc1` (centres undefined), in assay [1], the Inhibition stood at 9%. Besides, the IC50 was more than 30 µM in assay [4], 1.6 µM in assay [5] and 24.7 µM in assay [6]. For the same compound, in assay [7], the IC50 ratio is 0.07.
As to `COc1ccc(CCNCC2CNc3ccccc3O2)cc1OC` (centres undefined), the Inhibition in assay [1] was found to be 26%. In assay [4], this compound registered an IC50 of more than 30 µM.
As to `CN1CC(CN2CCN(c3ccc(F)cc3)CC2)Oc2ccccc21` (centres undefined), the Inhibition in assay [1] is recorded as 32%. The IC50 in assay [4] was more than 30 µM; in assay [5] it was 1.4 µM; in assay [6] it was 23.1 µM. Besides, the IC50 ratio in assay [7] stood at 0.06.
Take `COc1ccc(CCNCCCC2CN(Cc3ccccc3)c3ccccc3O2)cc1OC` (centres undefined): the values for the IC50 in assay [4], in assay [5] and in assay [6] were 11.8 µM, 21.6 µM and 10.2 µM, respectively. In addition, in assay [7], the IC50 ratio came to 2.1.
For the compound `Fc1ccc(N2CCN(CCCC3CNc4ccccc4O3)CC2)cc1` (centres undefined), in assay [1], the Inhibition was determined as 22%. The 50% inhibitory concentration (IC50) in assay [4] is more than 30 µM; in assay [5], 3.2 µM; in assay [6], 11 µM. Moreover, the IC50 ratio in assay [7] is 0.29.
In the case of `Fc1ccc(C(OCCNCC2CNc3ccccc3O2)c2ccc(F)cc2)cc1` (centres undefined), the half-maximal inhibitory concentration (IC50) in assay [4] was determined as 26.3 µM; in assay [6], 74.8 µM.
Consider `COc1ccc(CCNCCCCC2CN(Cc3ccccc3)c3ccccc3O2)cc1OC` (centres undefined), for which the IC50 worked out at 13.9 µM in assay [4], 43.1 µM in assay [5] and 8.6 µM in assay [6]. In assay [7], the IC50 ratio was 5.
Turning to `Fc1ccc(C(OCCNCC2CN(Cc3ccccc3)c3ccccc3O2)c2ccc(F)cc2)cc1` (centres undefined), in assay [1], the Inhibition was determined as 5%. Besides, the 50% inhibitory concentration (IC50) was more than 30 µM in assay [4], 93.3 µM in assay [5] and 17.6 µM in assay [6]. The IC50 ratio in assay [7] is 5.3.
In the case of `COc1ccc(CCN(C)CCC2CN(Cc3ccccc3)c3ccccc3O2)cc1OC` (centres undefined), the Inhibition in assay [1] is reported as 37%. Besides, the concentration for half-maximal inhibition (IC50) in assay [4] is more than 30 µM; in assay [5] it was 32.6 µM; in assay [6], 7.9 µM. Besides, the IC50 ratio in assay [7] turned out to be 4.1.
For the compound `COc1ccc(CCNCCC2CNc3ccccc3O2)cc1OC` (centres undefined), the Inhibition was 26% in assay [1] and 25% in assay [8]. Besides, the IC50 is more than 30 µM in assay [4], 42 µM in assay [5] and more than 100 µM in assay [6].
As for `COc1ccc(CCNCCC2CN(S(=O)(=O)c3cccc4cnccc34)c3ccccc3O2)cc1OC` (centres undefined), the Inhibition in assay [1] amounted to 23%. The 50% inhibitory concentration (IC50) in assay [4] is more than 30 µM; in assay [5], 13.3 µM; in assay [6], 7.3 µM. The IC50 ratio in assay [7] was determined as 1.8.
